Screening data: PubChem, Johns Hopkins Ion Channel Center
A selection: hits, their analogues and other compounds. The true share with any hit is near 2.3%.
TRPC4 agonist – activators of mouse TRPC4 channel, primary screen, Fluo4 calcium, HEK293 TRPC4beta/mu-opioid cells; 310,000 compounds, 0.49% hits; Short transient receptor potential channel 4 (Mus musculus), Q9QUQ5; AID 2237, 2010; Fluo4 calcium fluorescence; active compounds read high; B-score at 10 µM;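 active = B-score above 5 SD of library B-scores, and initial fluorescence ratio not above library mean plus 5 SD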;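 also: positive B-score marks a calcium rise read as TRPC4 activation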
Target sequence (Q9QUQ5 whole entry, looked up): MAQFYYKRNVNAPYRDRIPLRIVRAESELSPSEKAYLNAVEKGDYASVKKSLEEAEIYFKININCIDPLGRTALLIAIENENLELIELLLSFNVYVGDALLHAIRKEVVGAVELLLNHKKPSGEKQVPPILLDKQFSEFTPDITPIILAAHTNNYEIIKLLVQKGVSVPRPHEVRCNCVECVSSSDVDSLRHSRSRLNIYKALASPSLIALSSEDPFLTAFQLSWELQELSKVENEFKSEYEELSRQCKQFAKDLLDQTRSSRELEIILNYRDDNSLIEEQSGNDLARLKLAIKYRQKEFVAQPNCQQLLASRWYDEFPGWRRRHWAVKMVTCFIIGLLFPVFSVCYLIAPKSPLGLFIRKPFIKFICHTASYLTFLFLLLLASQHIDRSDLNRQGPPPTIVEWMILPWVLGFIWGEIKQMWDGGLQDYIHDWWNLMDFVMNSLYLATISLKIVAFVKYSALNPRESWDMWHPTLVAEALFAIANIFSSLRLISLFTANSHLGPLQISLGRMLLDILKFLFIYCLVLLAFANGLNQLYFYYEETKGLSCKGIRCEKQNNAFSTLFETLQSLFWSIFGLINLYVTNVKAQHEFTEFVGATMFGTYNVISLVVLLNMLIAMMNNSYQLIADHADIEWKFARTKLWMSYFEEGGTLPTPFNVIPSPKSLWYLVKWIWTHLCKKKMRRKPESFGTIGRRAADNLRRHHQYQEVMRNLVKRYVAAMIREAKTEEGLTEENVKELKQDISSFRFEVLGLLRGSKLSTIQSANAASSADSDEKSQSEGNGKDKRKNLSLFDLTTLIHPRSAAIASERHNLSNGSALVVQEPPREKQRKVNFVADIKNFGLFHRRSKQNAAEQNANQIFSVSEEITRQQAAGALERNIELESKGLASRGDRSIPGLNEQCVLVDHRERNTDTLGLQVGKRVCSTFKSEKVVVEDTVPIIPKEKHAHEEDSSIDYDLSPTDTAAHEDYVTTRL
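Incubation: 45 min room-temperature Fluo4 loading, 110 s read / System: HEK293 cells stably co-expressing mouse TRPC4beta and mu-opioid receptor / Signal: Fluo4 fluorescence, kinetic / Control set: buffer (low) and maximal DAMGO (high) / Measure: integrated baseline-normalised fluorescence ratio, converted to per-well B score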
TRPC4 potent – positive allosteric modulators of TRPC4, primary screen, cell-based, mouse TRPC4beta, HEK293 mu-opioid, Fluo-4 calcium | DAMGO EC20, Fluo-4 Ca2+ flux; active compounds read high | B-score at 10 µM | 310,000 compounds, 0.42% hits | AID 2227, 2009;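 active = B-score of calcium response area above 5 SD of library B-scores, with initial fluorescence ratio within 5 SD of library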;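 also: B-score of integrated fluorescence ratio over time as area under calcium response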
TRPC4 block – inhibitors of mouse TRPC4 channel, primary screen, Fluo4 calcium, HEK293 TRPC4beta/mu-opioid cells | 300,000 compounds, 0.39% hits | Short transient receptor potential channel 4 (Mus musculus), Q9QUQ5 | DAMGO-evoked Fluo4 calcium flux; active compounds read low | B-score at 10 µM | AID 2247, 2010;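 active = B-score over 3 SD under the library average, no early fluorescence shift, positive overall ratio signal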
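Assay system: TRPC4beta/mu-opioid receptor HEK293 cell line; compound dosing: single concentration per test compound; detection: Fluo4 Ca2+ flux fluorescence; evaluation: per-well B score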
TRPC6 inh – mouse TRPC6 channel inhibitors, primary screen, cell-based, HEK293, membrane potential dye | B-score at 10 µM | Short transient receptor potential channel 6 (Mus musculus), Q61143 | ACh-evoked depolarization; active compounds read low | 310,000 compounds, 1.1% hits;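 active = B-score under library mean minus 3 SD, initial fluorescence not abnormally high, positive integrated signal ratio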;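 also: B-score derived from integrated fluorescence ratio over the kinetic read; more negative B-score means stronger inhibition of depolarization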
TRPC6 activator – mouse TRPC6 channel activators, primary screen, cell-based, HEK293, membrane potential dye; Short transient receptor potential channel 6 (Mus musculus), Q61143; HEK293-TRPC6 membrane potential dye fluorescence; active compounds read high; B-score at 10 µM; 310,000 compounds, 0.13% hits;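 active = B-score of the integrated fluorescence ratio above library mean plus 3 SD, and starting fluorescence ratio within library mean plus 5 SD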;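 also: higher score means more depolarization so channel activation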
TRPC4 spec 2 – mouse TRPC4 off-target activity of TRPC6 inhibitors, second screen; shares compounds with TRPC6 inh; HEK293 TRPC4/MOR, membrane potential dye fluorescence; channel activated by saturating DAMGO dose; inhibition, % at 10 µM; 920 compounds, 42% hits;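 active = compounds whose fluorescence signal differed from control wells by over 3 SD, either direction, in both duplicate plates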
TRPC4 spec – mouse TRPC4 modulation by TRPC6 hits, confirmation, selectivity assay for TRPC6 inhibitor project, cell-based, HEK293 TRPC4/mu-opioid, membrane potential dye; shares compounds with TRPC6 inh; membrane potential fluorescence; activity change, negative = inhibition, % at 10 µM; 920 compounds, 61% hits; AID 2777, 2010;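 active = rise or fall in signal beyond 3 SD of buffer-only wells in both replicate plates, either sign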;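 also: integrated kinetic ratio of fluorescence range over baseline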
HEK293 MPD ctr 2-1 – nonspecific membrane potential effects, parental HEK293, confirmation, counter-screen for TRPC6 inhibitor project, cell-based, second counter screen | shares compounds with TRPC6 inh | parental HEK293 membrane potential dye fluorescence; maximal acetylcholine challenge after compound addition | signal change vs control, % at 10 µM | 920 compounds, 31% hits;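 active = membrane potential signal moving either way by over 3 SD of the maximum-effect control, in both duplicate plates, meaning non-specific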
HEK293 MPD ctr-1 – membrane potential modulation in parental HEK293, confirmation, counter-screen for TRPC6 inhibitor project, cell-based; shares compounds with TRPC6 inh; AID 2780, 2010; membrane potential signal change, % at 10 µM; 920 compounds, 60% hits; parental HEK293 membrane potential dye fluorescence;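 active = membrane potential signal shifting up or down by more than 3 SD of buffer-only wells, on both duplicate plates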
HEK293 MPD ctr-2 – parental HEK293 membrane potential modulation, confirmation, counter-screen for TRPC6 modulator project, cell-based | shares compounds with TRPC6 inh | membrane potential dye fluorescence | membrane potential signal change, % at 10 µM | 2,400 compounds, 51% hits | AID 488924, 2010;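 active = membrane potential signal moves up or down beyond 5 SD from buffer-only wells, on both duplicate plates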
HEK293 MPD ctr 2-2 – second counter-screen for TRPC6 modulators: effect in parental HEK293 cells. shares compounds with TRPC6 inh. 2,400 compounds, 14% hits. membrane potential dye fluorescence; after compound, maximal acetylcholine stimulation. inhibition, % at 10 µM;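 active = membrane potential signal drops by more than 5 SD from the mean control signal, in both duplicate plates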;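 also: plate controls were acetylcholine ECmax control wells for no effect and buffer only wells for full effect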
TRPC4/MOR mod – TRPC4 modulation by TRPC6 hit compounds, confirmation, selectivity assay for TRPC6 modulator project, cell-based, HEK293 TRPC4/mu-opioid, membrane potential dye, mouse; shares compounds with TRPC6 inh; membrane potential fluorescence; percent change from control (negative = decrease, positive = increase), % at 10 µM; 2,400 compounds, 69% hits; AID 488927, 2010;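 active = membrane potential signal moved up or down beyond 5 SD of buffer control wells, in both duplicate plates, actives on both sides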;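 also: plate controls were assay buffer wells for no effect and DAMGO maximal-effect wells for full effect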
TRPC4/MOR inh 2 – second check of whether TRPC6 modulators also affect mouse TRPC4; shares compounds with TRPC6 inh; HEK293 TRPC4/mu-opioid, membrane potential dye fluorescence; stimulated with maximal-effect DAMGO; inhibition, % at 10 µM; 2,400 compounds, 55% hits; AID 488928;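 active = drop in membrane potential signal beyond 5 SD of the control wells in both duplicate plates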;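 also: TRPC4 counter screen for TRPC6 hits run under conditions tuned for TRPC6 not TRPC4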
TRPC6 inh conf – mouse TRPC6 channel inhibitors, confirmation, HEK293 cells, membrane potential dye, duplicate; shares compounds with TRPC6 inh; 3,300 compounds, 43% hits; ACh-evoked depolarization; inhibition, % at 10 µM;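 active = fluorescence ratio falls more than 5 SD below the full-stimulation control mean, in both duplicate runs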;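 also: integrated fluorescence ratio of peak minus minimum over baseline after agonist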
TRPC6 act conf – mouse TRPC6 channel activators, confirmation, HEK293 cells, membrane potential dye, duplicate | shares compounds with TRPC6 inh | HEK293-TRPC6 membrane potential dye fluorescence, FDSS | activation, % at 10 µM | 2,800 compounds, 11% hits | AID 488961, 2010;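 active = ratio signal rise beyond 5 SD above unstimulated control wells' mean, seen in both duplicate runs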;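 also: plate controls were buffer EC0 wells for no effect and acetylcholine ECmax response for full effect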
Numbers without * were called inactive; i = inactive; x = no result given.

SMILES	TRPC4 agonist	TRPC4 potent	TRPC4 block	TRPC6 inh	TRPC6 activator	HEK293 MPD ctr-2	HEK293 MPD ctr 2-2	TRPC4/MOR mod	TRPC4/MOR inh 2	TRPC6 inh conf	TRPC6 act conf	others
O=C(c1ccc(Cl)c(Cl)c1)N1CCN(c2ccccn2)CC1	i	i	i	i	i	x	x	x	x	x	x
CCc1ccc(/C=C2\SC(=S)N(CCCC(=O)Nc3ccccn3)C2=O)cc1	i	i	i	i	i	x	x	x	x	x	x
CC(C)N(Cc1nc(-c2ccc(Cl)cc2)no1)Cc1nccn1C	i	i	i	i	i	x	x	x	x	x	x
O=C(COc1cccc2cccnc12)N1CCc2ccccc2C1	i	i	i	-6.2*	i	-126%*	i	-22%*	i	i	i
COc1ccc(CN(CCC(c2ccccc2)C2CCOC(C)(C)C2)C(C)=O)cc1 (configuration not stated)	i	i	i	i	i	x	x	x	x	x	x
COc1cccc(C(=O)N2CCN(C(=O)C3CC3)CC2)c1	i	i	i	i	i	x	x	x	x	x	x
N#Cc1cccc(NC(=O)Cn2cnc(S(=O)(=O)N3CCCCC3)c2)c1	i	i	i	i	i	x	x	x	x	x	x
N#Cc1cccc(Nc2c3c(nc4ccccc24)CCC3)c1	i	i	i	i	i	x	x	x	x	x	x
CC(C)N1CCc2c(sc(NC(=S)NC(=O)c3ccccc3)c2C#N)C1	71*	i	i	i	48*	i	i	8.0%*	i	i	i
CC(=O)N1c2ccc(S(=O)(=O)N3CCCC3C(=O)NCc3ccccc3Cl)cc2CC1C (configuration not stated)	i	i	i	i	i	x	x	x	x	x	x
COc1ccc(N=c2cc(-c3ccc(OC)cc3)oc3ccccc23)cc1	i	i	i	-5.5*	i	-109%*	i	-26%*	52%*	38%*	i
CCCCCCCCCCn1ccc(=N)cc1	i	i	i	-9.1*	i	x	x	x	x	56%*	i	TRPC4 spec 2=i;TRPC4 spec=i;HEK293 MPD ctr 2-1=i;HEK293 MPD ctr-1=i
COc1cc(C(=O)Nc2ccc(N(C)C)cc2)cc(OC)c1OC	i	i	i	-6.4*	i	i	i	i	i	i	i
COc1ccc(CCn2c(=N)c(C(=O)NCc3ccco3)cc3c(=O)n4ccccc4nc32)cc1	i	i	i	-5.9*	i	-164%*	i	-36%*	i	i	i
COc1ccc(C2c3ccc4ccccc4c3Oc3ncn(CCN(C)C)c(=N)c32)cc1 (configuration not stated)	i	i	i	-5.4*	i	115%*	i	10%*	69%*	i	x
Cc1cc(C(=O)CSc2n[nH]c(N)n2)c(C)n1-c1ccc2c(c1)OCO2	i	i	i	i	i	x	x	x	x	x	x
COCc1ccc(CN2CCCC(CO)(Cc3cccc(Cl)c3)C2)o1 (configuration not stated)	i	i	i	i	i	x	x	x	x	x	x
COc1ccccc1/C=C/CN1CCC(Oc2ccc(C(=O)N3CCCCC3)cc2)CC1	i	i	i	-5.8*	i	240%*	i	22%*	80%*	51%*	x
CCCCS/C(=C(/C#N)C(N)=O)c1cc2c([nH]1)CCCC2	i	i	i	-5.7*	i	i	i	11%*	i	54%*	i
C=C(C)CSc1nc2sc3c(c2c(=O)n1C1CCCCC1)CCN(C)C3	i	i	i	-7.5*	i	i	i	-20%*	i	i	i
COc1ccc(CCNC(=O)CN2C(=O)COc3ccc(S(=O)(=O)N4CCCC4)cc32)c(OC)c1	i	i	i	i	i	x	x	x	x	x	x
CCOC(=O)Cn1c(C)cc(=O)c2cccc(C)c21	i	i	i	-7.7*	i	-270%*	i	-44%*	40%*	i	i
